According to ChEMBL document CHEMBL1122984, “Synthesis and beta-lactamase inhibitory properties of 2 beta-[(acyloxy)methyl]-2-methylpenam-3 alpha-carboxylic acid 1,1-dioxides” (1985):
Converted amounts (≈) assume the structure as drawn.

Experiments:
[1] = molecular target: Carbapenem-hydrolyzing beta-lactamase KPC (Klebsiella pneumoniae) (UniProt Q9F663)
[2] = molecular target: Beta-lactamase (Staphylococcus aureus) (UniProt P00807); assay: Minimum protective concentration used to protect the compound against Staphylococcus aureus A9606 beta-lactamase catalyzed hydrolysis
Beta-lactamase (Staphylococcus aureus), sequence (P00807 whole entry): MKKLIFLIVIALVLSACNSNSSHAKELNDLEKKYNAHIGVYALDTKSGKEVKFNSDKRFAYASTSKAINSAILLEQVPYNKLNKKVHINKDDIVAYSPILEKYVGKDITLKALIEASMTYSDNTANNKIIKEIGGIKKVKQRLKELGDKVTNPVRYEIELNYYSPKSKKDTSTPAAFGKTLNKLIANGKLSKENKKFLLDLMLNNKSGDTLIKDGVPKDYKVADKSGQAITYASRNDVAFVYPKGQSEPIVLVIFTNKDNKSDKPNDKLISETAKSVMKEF

[3] = molecular target: Metallo-beta-lactamase type 2 (Bacteroides fragilis) (UniProt P25910); assay: Minimum protective concentration used to protect the compound against Bacteroides fragilis A-22,695 beta-lactamase catalyzed hydrolysis
Metallo-beta-lactamase type 2 (Bacteroides fragilis), sequence (P25910 whole entry): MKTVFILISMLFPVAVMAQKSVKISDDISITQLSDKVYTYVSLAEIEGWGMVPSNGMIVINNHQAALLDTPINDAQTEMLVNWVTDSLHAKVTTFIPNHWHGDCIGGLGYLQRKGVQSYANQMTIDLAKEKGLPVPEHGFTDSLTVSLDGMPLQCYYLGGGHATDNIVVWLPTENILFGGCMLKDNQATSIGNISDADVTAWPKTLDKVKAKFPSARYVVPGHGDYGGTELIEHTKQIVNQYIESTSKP

[4] = test system: TEM beta-lactamase (Klebsiella pneumoniae); assay: Minimum protective concentration used to protect the compound against Klebsiella pneumoniae A20634 beta-lactamase catalyzed hydrolysis
[5] = test system: Escherichia coli; assay: Compound alone was evaluated for minimum inhibitory concentration against Escherichia coli A20107; format: functional
In short: (§1)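 Agar dilution MIC: organisms deposited onto medicated agar plates with a Steers replication device.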

[6] = test system: Escherichia coli; assay: Compound alone was evaluated for minimum inhibitory concentration against Escherichia coli A20111; format: functional
In short: as §1

[7] = test system: Staphylococcus aureus; assay: Compound alone was evaluated for minimum inhibitory concentration against Staphylococcus aureus A15033; format: functional
In short: as §1

[8] = test system: Staphylococcus aureus; assay: Compound alone was evaluated for minimum inhibitory concentration against Staphylococcus aureus A9606; format: functional
In short: as §1

[9] = test system: Escherichia coli; assay: Compound was evaluated for minimum inhibitory concentration in the presence of amoxicillin against Escherichia coli A20107; format: functional
In short: (§2)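 Agar dilution MIC of a 1:1 (w/w) mixture of test compound with amoxicillin. Organisms were applied to medicated agar plates with a Steers replicator.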

[10] = test system: Escherichia coli; assay: Compound was evaluated for minimum inhibitory concentration in the presence of amoxicillin against Escherichia coli A20111; format: functional
In short: as §2

[11] = test system: Staphylococcus aureus; assay: Compound was evaluated for minimum inhibitory concentration in the presence of amoxicillin against Staphylococcus aureus A15033; format: functional
In short: as §2

[12] = test system: Staphylococcus aureus; assay: Compound was evaluated for minimum inhibitory concentration in the presence of amoxicillin against Staphylococcus aureus A9606; format: functional
In short: as §2

Carbapenem-hydrolyzing beta-lactamase KPC (Klebsiella pneumoniae), sequence (Q9F663 whole entry): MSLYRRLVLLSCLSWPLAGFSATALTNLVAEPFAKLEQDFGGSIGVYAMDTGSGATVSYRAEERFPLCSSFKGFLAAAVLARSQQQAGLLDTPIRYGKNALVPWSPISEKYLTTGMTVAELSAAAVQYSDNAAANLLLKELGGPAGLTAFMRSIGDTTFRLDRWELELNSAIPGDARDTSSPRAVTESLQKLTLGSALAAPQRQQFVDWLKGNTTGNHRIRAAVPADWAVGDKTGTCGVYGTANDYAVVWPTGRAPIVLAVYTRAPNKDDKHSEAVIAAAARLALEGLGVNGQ

Compound | MPC [2] [µg/mL] | MPC [3] [µg/mL] | MPC [4] [µg/mL] | MIC [5] [µg/mL] | MIC [6] [µg/mL] | MIC [7] [µg/mL] | MIC [8] [µg/mL] | other results
CC1(C)[C@H](C(=O)O)N2C(=O)C[C@H]2S1(=O)=O |  |  |  |  |  |  |  | MPC [1]: 1.6 µg/mL
C[C@]1(CCl)[C@H](C(=O)O)N2C(=O)CC2S1(=O)=O (stereo partly drawn) | 3.1 | 12.5 | 3.1 |  |  |  |  | 
C[C@]1(CBr)[C@H](C(=O)O)N2C(=O)CC2S1(=O)=O (stereo partly drawn) | 3.1 | 12.5 | 1.6 |  |  |  |  | 
C[C@]1(CO)[C@H](C(=O)O)N2C(=O)CC2S1(=O)=O (stereo partly drawn) | > 100 | 100 | 6.2 |  |  |  |  | 
CC1(C)S[C@@H]2[C@H](NC(=O)[C@H](N)c3ccc(O)cc3)C(=O)N2[C@H]1C(=O)O [AMOXICILLIN] |  |  |  | > 125 | > 125 | 32 (≈ 87.6 µM) | 32 (≈ 87.6 µM) | 
O=C(O)[C@H]1/C(=C/CO)O[C@@H]2CC(=O)N21 [CLAVULANIC ACID] |  | 63 |  | 63 (≈ 316 µM) | 63 (≈ 316 µM) | 63 (≈ 316 µM) | 32 (≈ 161 µM) | MIC [9]: 16 µg/mL; MIC [10]: 4 µg/mL; MIC [11]: 4 µg/mL; MIC [12]: 2 µg/mL
